# A selection: hits, their analogues and other compounds. The true share with any hit is near 2.6%.
# S100A4 MyoIIA – blocks human S100A4 binding to myosin IIA peptide | P26447 | S100A4/TAMRA-MyoIIA peptide fluorescence polarization | inhibition, % at 10.7 µM | actives 0.14% (n = 360,000) | AID 652163;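 active = mean inhibition of at least 70% across replicates, with every replicate also reaching that level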
# Target sequence (P26447 whole entry, looked up): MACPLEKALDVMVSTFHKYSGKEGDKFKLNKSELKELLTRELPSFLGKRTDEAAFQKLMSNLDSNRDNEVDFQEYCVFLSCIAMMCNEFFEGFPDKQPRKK
#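 Compound dosing: one dose per compound; test system: human S100A4 monomer with TAMRA-labelled myosin IIA peptide; probe or stimulus: TAMRA-labelled myosin IIA heavy-chain peptide probe, 5 nM; medium: HEPES buffer with Ca2+, pH 7.2; schedule: 5 min incubation before reading; benchmarks: neutral control DMSO, positive control TFP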
# Env fusion inh – HIV envelope-mediated fusion inhibition; HeLa-JRFL Env/CEM21 cell fusion, luciferase; inhibition, % at 12.3 µM; actives 1.1% (n = 360,000); AID 651610;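 active = mean replicate inhibition score of at least 50 and every replicate individually at or above 50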;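 also: 0% = plate neutral controls and 100% = maraviroc near 300 nM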
# miR-122 sensor – blocks miR-122 activity in Huh7 sensor cells; Huh7 miR-122 Renilla luciferase sensor, 48 h; neutral wells = 0, positive control = 100; actives 0.3% (n = 340,000); activation (reporter increase), % at 12.5 µM;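 active = mean replicate activation score at least 90 and every replicate individually at or above 90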;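 also: higher luciferase means less miR-122 activity so hits act as miR-122 inhibitors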
# Vif inh – inhibitors of HIV Vif | HEK293T cells, Vif self-association by quenched fluorescence, imaging, 24 h | inhibition, % at 7.49 µM | actives 0.35% (n = 340,000); in the data active = inhibition above about 50%, passing the limit was not always enough
# FN deposition inh – fibronectin deposition inhibition; AH1F fibroblasts, Alexa488-fibronectin deposition fluorescence, overnight; inhibition, % at 12.6 µM; actives 0.086% (n = 350,000);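 active = mean inhibition across replicates of 30% or more, regardless of how many single replicates reach that level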;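 also: positive control wells lacked labelled fibronectin entirely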
#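 Measured by – fluorescence 485/525 nm · System – AH1F fibroblast monolayer, labelled fibronectin deposition · Amount – 10000 cells per well · Buffer or medium – serum-reduced DMEM (2% serum) · Doses – single dose, pinned · Also added – fluorescent fibronectin at 24 nM final · Schedule – 1 h cell attachment, overnight exposure to compound and label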
# rRNA inh HTS – inhibitors of bacterial rRNA selective over humanized ribosomes. GFP signal change (wild-type ribosome), % (test concentration not listed). AID 720706. E. coli WT GFP vs humanized-ribosome RFP mutants, fluorescence, 24 h; hits give low values; DMSO median 0, no signal -100. actives 1.6% (n = 350,000);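 active = significant combined selectivity score with lowered wild-type GFP, culture density cut under 30%, mutant RFP and density less affected; inactive = any of these conditions unmet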
# * = called active by the depositor; nt = no result given; [ ] = dose if it differs, or a comment.
SMILES,S100A4 MyoIIA,Env fusion inh,miR-122 sensor,Vif inh,FN deposition inh,rRNA inh HTS
CC(=O)Nc1ccc(NC(=O)c2ccc(C)c(S(=O)(=O)Nc3cccc(C)c3)c2)cc1,2,17,49,-23,6,-27*
Cc1noc(C)c1S(=O)(=O)Nc1ccc2c(c1)CC(=O)N([C@@H](C)CO)C[C@@H](C)[C@@H](CN(C)Cc1ccc(C(=O)O)cc1)O2,-8,0[16.7 µM],0[16.7 µM],nt,nt,0
C[C@@H]1CN(C)C(=O)c2ccccc2O[C@H]1CN(C)S(C)(=O)=O,nt,nt,nt,nt,4,7
CC(=O)N1c2ccc(S(=O)(=O)N3CCC(C(=O)Nc4ncccc4C)CC3)cc2CC1C (stereo unspecified),86*,-13,-4,-2,5,-2
C[C@H](CO)N1C[C@H](C)[C@@H](CN(C)S(=O)(=O)c2ccc(F)cc2)Oc2ccc(NC(=O)Nc3ccc(C(F)(F)F)cc3)cc2CC1=O,nt,101*[16.7 µM],0[16.7 µM],nt,nt,0
CCOc1ccc(OCC)c(NC(=O)CSc2nc3ccccc3c(=O)n2C)c1,nt,91*,-3,-10,nt,nt
CNC[C@@H]1Oc2ccc(NS(C)(=O)=O)cc2CC(=O)N([C@H](C)CO)C[C@H]1C,4,65*[16.7 µM],-1[16.7 µM],nt,nt,7
O=C1c2ccccc2-c2nc3ccccc3cc21,-10,-37,1,-5,0,-15
O=C(Cn1cnc2c(NCc3ccccc3)ncnc21)N1CCN(c2ccccn2)CC1,4,20,-6,-6,-12,0
CC1=C(/C=C/C(C)=C/C=C/C(C)=C/C(=O)O)C(C)(C)CCC1,0,8,2,65*,5,5
O=C(N[C@H]1C=C[C@@H](CC(=O)N2CCc3ccccc3C2)O[C@H]1CO)C1CCOCC1,-2,nt,nt,nt,nt,7
CC[n+]1c(/C=C/C=C/N(C(C)=O)c2ccccc2)sc2ccccc21,nt,nt,-6,162*,nt,nt
C[C@@H]1CN([C@H](C)CO)C(=O)c2cc(NS(C)(=O)=O)ccc2O[C@@H](C)CCCCO[C@H]1CN(C)S(=O)(=O)c1ccc(F)cc1,4,-1[16.7 µM],2[16.7 µM],nt,nt,-4
Cn1cc(CNC(=O)c2cc(COc3ccc4c(c3)CCCC4)on2)cn1,-1,2,-7,6,7,-32*
CCOc1ccc(-c2nc(-c3cccs3)c(CC(=O)O)s2)cc1OC,4,-16,4,-1,1,-19*
COc1ccc(S(=O)(=O)NC2CC(C)(C)NC(C)(C)C2)c(C)c1C,nt,-14,nt,nt,-3,nt
Cc1cc(SCC(=O)N2CCCC2=O)nc2ccccc12,-4,58*,-5,-7,1,1
C[C@@H]1CN([C@H](C)CO)C(=O)CCCn2cc(nn2)CO[C@@H]1CN(C)C(=O)Nc1ccc(N2CCCCC2)cc1,-21,5[16.7 µM],3[16.7 µM],nt,-10,2
CCS(=O)(=O)c1nc(S(=O)(=O)c2ccc(C)cc2)c(NCCN2CCOCC2)s1,16,1,15,4,2,14
COc1cc2c(c(OC)c1OC)-c1c(cc3c(c1OC)OCO3)[C@@H](OC(C)=O)[C@H](C)[C@H](C)C2,3,15,-7,-4,4,-42*
O=[N+]([O-])c1ccc(C[n+]2cc(-c3ccc(Cl)c(Cl)c3)n3c2CCCCC3)cc1,7,2,nt,9,-10,-49*
CC(C)c1c(C(=O)N/N=C/c2cccnc2)nnn1-c1nonc1N,4,7,4,5,2,-20*
CO[C@H]1CN(C)C(=O)c2cc(NC(=O)Nc3ccc(Cl)cc3)ccc2OC[C@@H](C)N(C)C[C@@H]1C,6,8[16.7 µM],nt,nt,6,-1
Cc1ccc(S(=O)(=O)N(C)C[C@@H]2Oc3ccc(NS(=O)(=O)c4ccc(Cl)cc4)cc3CC(=O)N([C@H](C)CO)C[C@@H]2C)cc1,-4,56*[16.7 µM],0[16.7 µM],nt,nt,3
O=C(NCC[C@@H]1CC[C@@H](NC(=O)C2CCCC2)[C@@H](CO)O1)c1cnccn1,3,19[16.7 µM],-5[16.7 µM],nt,-5,0
SMILES,S100A4 MyoIIA,Env fusion inh,miR-122 sensor,Vif inh,FN deposition inh,rRNA inh HTS
CO[C@@H]1CN(C)C(=O)c2ccc(NC(C)=O)cc2OC[C@@H](C)N(CC2CCCCC2)C[C@H]1C,nt,nt,nt,nt,0,-1
COC(=O)c1nn(-c2ccc3c(c2)CCN3C(C)=O)cc1O,nt,73*,2,4,4,nt
CN(C)C(=O)c1cccc(-c2ccc3c(c2)[C@H]2[C@H](CCN2C(=O)c2ccccc2)[C@@H](CO)N3C)c1,33,nt,33[16.7 µM],nt,-8,-10
COC(=O)[C@]12C[C@H](CC(=O)NCC3CCCCC3)C(=O)N(CCC3=CCCCC3)C1=C[C@H](C(C)(C)C)O[C@@H]2C,0,71*,nt,nt,12,16
COc1ccc(CCNC(=O)c2ccc(-c3ccc([N+](=O)[O-])cc3Cl)o2)cc1,-2,nt,44,0,1,-23*
C[C@H](CO)N1C[C@H](C)[C@@H](CN(C)Cc2ccccc2)OCCCC[C@H](C)Oc2ccc(NC(=O)Nc3ccc(C(F)(F)F)cc3)cc2C1=O,-7,9[16.7 µM],-18[16.7 µM],nt,2,nt
COc1ccc(NC(=O)C2=CC(c3cccs3)=NS(=O)(=O)N2C)cc1,3,89*,0,0,-4,-1
C[C@@]12C(=O)Nc3ccc(Cl)cc3C(=O)N1[C@H]1c3cc(Br)ccc3OC[C@@H]1[C@@H]2c1ccccc1,-2,45,-12,2,-1,13
COc1ccc2c3c(n(C)c2c1)[C@H](CO)N(C(=O)Nc1ccc(F)cc1)CC31CCN(Cc2cccc(F)c2)CC1,4,47[16.7 µM],nt,nt,nt,-10
O=C(C[C@H]1C[C@H]2c3cc(NC(=O)NC4CCCCC4)ccc3O[C@H]2[C@@H](CO)O1)NC1CCCCC1,-6,nt,nt,nt,-11,2
C[C@@H]1CN([C@H](C)CO)C(=O)c2cc(NC(=O)c3ccncc3)ccc2O[C@@H](C)CCCCO[C@H]1CN(C)C,2,9[16.7 µM],-1[16.7 µM],nt,nt,3
Cc1ccc(C)c(S(=O)(=O)Nc2ccc(S(=O)(=O)Nc3ncccn3)cc2)c1,-4,-2,-14,-10,5,-6
C[C@@H]1CN([C@@H](C)CO)C(=O)c2cccc(NC(=O)Nc3ccccc3)c2O[C@H]1CN(C)CC1CCCCC1,-7,15[16.7 µM],29[16.7 µM],nt,nt,-7
CCCNC(=O)N[C@H]1CC[C@H](CCNS(=O)(=O)c2cccc(F)c2)O[C@H]1CO,-7,-16[16.7 µM],-2[16.7 µM],nt,-3,3
COc1cc(C(C)=O)ccc1OCc1cn(CC(=O)c2ccc(O)cc2)nn1,-2,8,0,-14,-7,1
COc1ccc(NS(=O)(=O)c2cc(NC(=O)c3ccco3)ccc2N2CCCCC2)cc1,nt,-14,209*,-22,11,nt
COc1ccccc1CC(=O)OC(C)C(=O)Nc1ccc(S(=O)(=O)N2CCCCC2)cc1 (stereo unspecified),-10,-8,-6,18,46*,-20
CC(C)C#Cc1ccc2c(c1)O[C@H](CN(C)C)[C@@H](C)CN([C@H](C)CO)S2(=O)=O,-85,-7[16.7 µM],nt,nt,nt,-2
N#Cc1cccc(-c2ccc(C3[C@H]4CNC[C@@H]3N4S(=O)(=O)c3ccccc3)cc2)c1 (stereo partly specified),5,nt,nt,nt,0,-3
COc1cc(OC)c2c(c1)OC(=O)CC2c1ccc2c(c1)OCO2 (stereo unspecified),-9,5,-3,-3,9,-28*
